Experimental findings from article PMC6322912 (Biochemistry, 2018) are described below.

In assay [1] the target is T1, SAMHD1 (Homo sapiens, UniProt Q9Y3Z3). Kind of assay: Dose–response SAMHD1 dNTPase assay. It is filed as biochemical. To be noted: for inhibition at 500 µM: read-out: SAMHD1 inhibition in dose–response dNTPase assays.
The target in assay [2] is T1, SAMHD1. Kind of assay: b4NPP–SAMHD1 HTS. It is filed as biochemical. To be noted: increasing concentrations of dGTP; normalized to no dGTP. A digest of the protocol:
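Recombinant SAMHD1 was expressed in E. coli BL21* as an MBP fusion, tag-cleaved, and purified by heparin and size-exclusion chromatography. Nucleotide was added, then 2 mM final b4NPP. A410 was read over 45 min; rates came from 0–20 min slopes, with no-enzyme baseline.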

T1 sequence (Q9Y3Z3 whole entry): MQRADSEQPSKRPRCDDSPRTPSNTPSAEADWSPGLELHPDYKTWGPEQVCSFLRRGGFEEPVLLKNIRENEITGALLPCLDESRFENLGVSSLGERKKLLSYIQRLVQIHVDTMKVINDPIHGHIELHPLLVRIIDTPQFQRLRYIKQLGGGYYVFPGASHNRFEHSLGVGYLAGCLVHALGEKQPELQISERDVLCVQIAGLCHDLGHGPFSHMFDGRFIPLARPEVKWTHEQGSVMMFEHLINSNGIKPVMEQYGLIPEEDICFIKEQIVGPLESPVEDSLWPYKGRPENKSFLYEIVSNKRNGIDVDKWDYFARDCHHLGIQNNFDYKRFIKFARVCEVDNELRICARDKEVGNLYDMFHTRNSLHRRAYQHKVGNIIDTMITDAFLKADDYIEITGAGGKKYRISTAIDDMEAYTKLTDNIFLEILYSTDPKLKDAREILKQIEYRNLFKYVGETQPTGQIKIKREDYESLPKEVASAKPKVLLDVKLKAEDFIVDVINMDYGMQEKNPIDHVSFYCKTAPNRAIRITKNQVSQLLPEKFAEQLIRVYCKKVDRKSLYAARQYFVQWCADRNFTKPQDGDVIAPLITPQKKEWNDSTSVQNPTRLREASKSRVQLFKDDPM

In general, IC50 refers to the point on the concentration scale where inhibition reaches its midpoint. Read a high IC50 as a need for much substance. In turn, `CC(C)(O)c1ccccc1CC[C@@H](SCC1(CC(=O)O)CC1)c1cccc(/C=C/c2ccc3ccc(Cl)cc3n2)c1` [Montelukast] had an IC50 against SAMHD1 [1] of less than 250 µM.
As to `Nc1nc2c(ncn2[C@H]2C[C@H](O)[C@@H](COP(=O)(O)OP(=O)(O)OP(=O)(O)O)O2)c(=O)[nH]1` [dGTP], on SAMHD1 [2], the “Inhibition of SAMHD1-mediated b4NPP hydrolysis” value is listed as “completely inhibited”.
Regarding `Nc1nc2c(ncn2[C@H]2C[C@H](O)[C@@H](COP(O)(=S)OP(=O)(O)OP(=O)(O)O)O2)c(=O)[nH]1` (stereo partly drawn) [dGTPαS, deoxyguanosine triphosphate α S], the “Inhibition of preactivated SAMHD1 dCTPase activity” value on SAMHD1 [1] (150 μM dCTP substrate, tetramer preformed with 10 μM GTP and 25 μM dATPαS) was “inhibition”.
A word on the inhibition: it is the relative decrease from the control value, in per cent. `CC(=O)CCCCn1c(=O)c2c(ncn2C)n(C)c1=O` [Pentoxifylline]: the inhibition at 500 µM at SAMHD1 [1] is roughly 25%.
The same measure, in the same setting: in the case of `Nc1nc2c(ncn2CCC(CO)CO)c(=O)[nH]1` [Penciclovir] it was roughly 25%.
On to `CCCCCOC(=O)Nc1nc(=O)n([C@@H]2O[C@H](C)[C@@H](O)[C@H]2O)cc1F` [Capecitabine], for which, on SAMHD1 [1], the inhibition at 500 µM was roughly 25%.
Turning to `COC(=O)c1ccc(O)c2nc3c(C=O)c(O)cc(O)c3nc12` [Lomofungin], the IC50 against SAMHD1 [1] is less than 250 µM.
At SAMHD1 [1], `CC[C@H](c1ccc(O)cc1)[C@@H](CC)c1ccc(O)cc1` [Hexestrol] yielded an IC50 of less than 250 µM.
Same read-out and setting: in the case of `CC1=C(/C=C/C(C)=C/C=C/C(C)=C/C(=O)O)C(C)(C)CCC1` [retinoic acid] it was less than 250 µM; in that of `CN1C[C@H](C(=O)N[C@]2(C)O[C@@]3(O)[C@@H]4CCCN4C(=O)[C@H](Cc4ccccc4)N3C2=O)C=C2c3cccc4[nH]cc(c34)C[C@H]21` [Ergotamine], less than 250 µM; in that of `N[C@@H](Cc1cc(I)c(Oc2cc(I)c(O)c(I)c2)c(I)c1)C(=O)O` [L-Thyroxine], less than 250 µM.
`Nc1cc(-c2ccncc2)c[nH]c1=O` [Amrinone]: the half-maximal inhibitory concentration (IC50) against SAMHD1 [1] was less than 250 µM.
At SAMHD1 [1], `CC1=C(CC(=O)O)c2cc(F)ccc2/C1=C\c1ccc([S+](C)[O-])cc1` (stereo not shown) [Sulindac] showed an IC50 of less than 250 µM.
